Data set [1] concerns the target T1, DNA topoisomerase 2-alpha (Homo sapiens, UniProt P11388). Description: Inhibition of human topoisomerase 2 alpha-mediated decatenation of kDNA at 100 uM by agarose gel electrophoresis. Put shortly:
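150 ng kDNA with 2–4 units purified human topo II and 100 μM compound in DMSO, buffer 0.5 M Tris-HCl pH 8, NaCl, MgCl2, DTT, BSA with ATP (stock buffer concentrations), 20 μL, 37 °C 30 min. Stopped with SDS, proteinase K 37 °C 15 min; 1% agarose in TAE with 0.5 μg/mL EtBr; bands quantified by densitometry; etoposide 100 μM as reference.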

The test system of data set [2] is HEK293. Description: Cytotoxicity against human HEK293 cells assessed as cell survival at 30 uM after 48 hrs by MTT assay. Conditions: HEK293, 48 h, read-out: Activity. It is filed as functional.
Data set [3] addresses T1, DNA topoisomerase 2-alpha. The data set can be described thus: Inhibition of etoposide poisoning activity against human recombinant DNA topoisomerase 2alpha assessed as enhancement of in relaxation of supercoiled plasmid pBR322 DNA at 100 uM after 30 mins by agarose gel electrophoresis.
Data set [4] deals with T1, DNA topoisomerase 2-alpha. Description: Inhibition of etoposide poisoning activity against human recombinant DNA topoisomerase 2alpha assessed as enhancement of in relaxation of supercoiled plasmid pBR322 DNA at 200 uM after 30 mins by agarose gel electrophoresis.
For data set [5], the system named is HEK293. Description: Anticlonogenic activity against human HEK293 cells assessed as inhibition of colony formation of cells at 20 to 100 uM after 48 hrs by crystal violet staining. It is filed as functional, cell-based. The essentials: (§1)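 Clonogenic survival in HEK 293 and Vero cells, 48 h exposure at graded concentrations; % survival plotted; mean ± SD of three independent experiments. Cells grown in DMEM with 10% FBS and 1% antibiotic at 37 °C, 5% CO2; compound diluted from 100 mM DMSO stock into DMEM, added at 60–70% confluence.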

A short description of data set [6]: Anticlonogenic activity against african green monkey Vero after 48 hrs by crystal violet staining. It is filed as ADME, cell-based. Conditions: chlorocebus sabaeus, Vero cells; read-out: LC50. The essentials: (§2)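 HEK 293 and Vero cells were grown in DMEM with 10% FBS and 1% penicillin/streptomycin at 37 °C in 5% CO₂. At 60–70% confluence they were exposed for 48 h to a range of concentrations, diluted in DMEM from 100 mM DMSO stocks. Colony survival is expressed as %. Values are mean ± SD of three independent experiments; LC₅₀ is the concentration killing half the cells.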

Data set [7] deals with HEK293. The data set can be described thus: Cytotoxicity against human HEK293 cells assessed as cell survival after 48 hrs by MTT assay. It is filed as functional. Conditions: HEK293, 48 h, read-out: LC50 (the source's name). Put shortly: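 HEK 293 cells were cultured in DMEM with 10% FBS and antibiotics at 37 °C in 5% CO₂. At 60–70% confluence they were treated for 48 h with various concentrations, diluted in DMEM from 100 mM DMSO stocks. Survival was read by MTT. LC₅₀ is the concentration killing 50% of cells. Data are mean ± SD of three independent experiments.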
Background: Formazan colour is commonly taken as a measure of viable cells.

For data set [8], the target named is T1, DNA topoisomerase 2-alpha. Description: Inhibition of human topoisomerase 2 alpha-mediated unwinding of supercoiled DNA assessed as DNA intercalation at 100 uM by agarose gel electrophoresis. Put shortly:
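250 ng negatively supercoiled E. coli plasmid incubated 20 min at 37 °C with 1 μg/mL ethidium bromide (intercalator control), 100 μM etoposide or test compound; run on 1% agarose in TAE without EtBr, then post-stained with 0.5 μg/mL EtBr; mobility retardation scored.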

The target of data set [9] is T1, DNA topoisomerase 2-alpha. Description: Inhibition of human topoisomerase 2 alpha-mediated relaxation of pRYG plasmid DNA at 100 uM by agarose gel electrophoresis. The essentials:
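250 ng supercoiled pRYG plasmid, 2–4 units hTopoIIα, 100 μM compound, ATP-containing Tris pH 8 buffer, 20 μL, 37 °C 30 min; SDS/proteinase K stop; 1% agarose in TAE without EtBr, post-stained 0.5 μg/mL EtBr; products quantified densitometrically.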

A further data set concerns Vero. The data set can be described thus: Anticlonogenic activity against african green monkey Vero cells assessed as inhibition of colony formation of cells at 20 to 100 uM after 48 hrs by crystal violet staining. It is filed as cell-based. The conditions noted are these: chlorocebus sabaeus. Put shortly:
as §1

In data set [10] the test system is HEK293. Description: Anticlonogenic activity against human HEK293 cells after 48 hrs by crystal violet staining. It is filed as functional. Conditions: HEK293, 48 h, read-out: LC50 (the source's name). Put shortly: as §2
Data set [11] is described as follows: Cytotoxicity activity against african green monkey Vero assessed as cell survival at 100 uM after 48 hrs by MTT assay. It is filed as cell-based. The conditions noted are these: chlorocebus sabaeus, Vero cells; read-out: Activity. Put shortly:
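MTT survival of HEK 293 and Vero cells after 48 h with compound at graded concentrations. DMEM, 10% FBS, 37 °C, 5% CO2; dilutions in DMEM from 100 mM DMSO stock, added at 60–70% confluence. Mean ± SD of three independent experiments.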

Data set [12] deals with T1, DNA topoisomerase 2-alpha. The conditions noted are these: HEK293, 100 uM.
Data set [13] concerns the target T1, DNA topoisomerase 2-alpha. Conditions: HEK293, 100 uM. This is another data set of the same source.

Activity calls are given as the source filed them. No cut-off for these calls is given here. Some results are limits rather than exact numbers.

T1 sequence (P11388 whole entry): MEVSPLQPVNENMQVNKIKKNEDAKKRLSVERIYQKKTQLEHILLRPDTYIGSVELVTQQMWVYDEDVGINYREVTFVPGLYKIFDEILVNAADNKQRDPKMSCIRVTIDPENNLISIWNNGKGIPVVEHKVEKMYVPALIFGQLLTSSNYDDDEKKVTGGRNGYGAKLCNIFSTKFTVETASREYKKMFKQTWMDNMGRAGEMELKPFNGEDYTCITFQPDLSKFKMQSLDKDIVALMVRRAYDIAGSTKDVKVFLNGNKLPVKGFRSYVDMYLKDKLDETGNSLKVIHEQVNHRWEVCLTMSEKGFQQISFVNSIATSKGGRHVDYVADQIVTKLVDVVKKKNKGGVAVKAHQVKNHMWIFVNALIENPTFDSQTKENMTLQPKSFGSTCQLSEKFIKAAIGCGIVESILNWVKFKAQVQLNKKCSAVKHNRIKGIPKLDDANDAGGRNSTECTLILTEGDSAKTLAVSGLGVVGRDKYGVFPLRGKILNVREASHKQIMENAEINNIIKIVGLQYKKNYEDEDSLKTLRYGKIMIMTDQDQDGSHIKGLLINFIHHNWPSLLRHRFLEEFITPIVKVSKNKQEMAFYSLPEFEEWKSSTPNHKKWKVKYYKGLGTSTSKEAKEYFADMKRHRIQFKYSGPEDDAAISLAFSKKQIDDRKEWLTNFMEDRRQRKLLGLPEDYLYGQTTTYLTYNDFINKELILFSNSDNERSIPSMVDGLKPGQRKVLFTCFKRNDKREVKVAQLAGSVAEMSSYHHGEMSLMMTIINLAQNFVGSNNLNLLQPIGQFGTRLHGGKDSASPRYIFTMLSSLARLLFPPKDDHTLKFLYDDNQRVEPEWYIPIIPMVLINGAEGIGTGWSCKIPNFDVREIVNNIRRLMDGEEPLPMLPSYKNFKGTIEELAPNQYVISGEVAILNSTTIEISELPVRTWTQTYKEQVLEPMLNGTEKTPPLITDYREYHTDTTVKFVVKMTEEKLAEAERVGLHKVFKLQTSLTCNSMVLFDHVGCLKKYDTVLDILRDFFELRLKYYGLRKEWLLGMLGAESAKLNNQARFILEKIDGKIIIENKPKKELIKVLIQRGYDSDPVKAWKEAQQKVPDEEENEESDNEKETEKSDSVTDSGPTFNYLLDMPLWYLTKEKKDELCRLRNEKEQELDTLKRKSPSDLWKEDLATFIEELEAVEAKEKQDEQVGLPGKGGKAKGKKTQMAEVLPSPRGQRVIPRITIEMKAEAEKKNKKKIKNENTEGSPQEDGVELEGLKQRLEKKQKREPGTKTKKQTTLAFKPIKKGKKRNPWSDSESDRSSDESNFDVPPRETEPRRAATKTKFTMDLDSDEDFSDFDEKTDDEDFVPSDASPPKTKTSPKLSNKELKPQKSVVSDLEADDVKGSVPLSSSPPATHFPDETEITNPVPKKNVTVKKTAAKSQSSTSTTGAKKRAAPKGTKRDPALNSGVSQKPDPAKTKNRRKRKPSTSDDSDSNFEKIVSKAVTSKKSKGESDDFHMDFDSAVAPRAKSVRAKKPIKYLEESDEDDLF

`CC(C)(C)Nc1c(-c2ccccc2)nc2cnccn12`: in data set [1], the inhibition result was “inactive”.

Turning to `CC(C)(C)Nc1cnc2cnccn12`, the inhibition entry in data set [1] was “inactive”.

For `CCOC(=O)c1cnn2c(NC3CCCCC3)c(-c3ccc(Cl)cc3)[nH]c12`, in data set [1], the inhibition entry is “Active”.

As to `Nc1c(-c2ccccn2)nc2ccc(Cl)cn12`, in data set [1], the inhibition entry is “inactive”.

`O=c1[nH]cc(F)c(=O)[nH]1` [FLUOROURACIL]: the viability at 30 µM with HEK293 [2] was 50%.

As to `CC(C)(C)Nc1cnc2ccccn12`, the inhibition entry in data set [1] is “inactive”.

Regarding `CC(C)(C)Nc1c(-c2ccc(Cl)cc2)nc2ncccn12`, the inhibition result in data set [1] is “Active”.

`CC(C)(C)Nc1c(-c2ccccc2Cl)nc2cnccn12`: in data set [1], the inhibition entry was “Active”.

As to `COc1cccc(-c2nc3cnccn3c2NC(C)(C)C)c1`, the inhibition entry in data set [1] is “inactive”.

As to `CCCc1nc2ccccn2c1NC(C)(C)C`, in data set [1], the inhibition entry was “inactive”.

`CC(C)(C)Nc1c(-c2ccc(Cl)cc2)nc2cnccn12`: the inhibition result in [3], in data set [4] and in data set [8] was “inactive” each time. Further, the inhibition result in data set [1] and in data set [9] was “Active” in each case. Further, in the data set with HEK293 [5], the inhibition entry was “Dose-dependent effect”. Moreover, the CC50 at 48 h in data set [6] was determined as 25 µM. In addition, the values for the CC50 in the data set with HEK293 [7] and in the data set with HEK293 [10] were 10 µM and 20 µM, respectively. Further, the “inhibition (INH)” value in the data set on Vero is “Dose-dependent effect”. In data set [11], the viability at 48 h, 100 µM was under 50%.

Take `Nc1c(-c2ccc(Cl)cc2)nc2cnccn12`: the inhibition result in data set [3], in [4] and in data set [8] was “inactive” each time. Further, the inhibition result in data set [1] and in data set [9] was “Active” throughout. The inhibition result with HEK293 [5] is “Dose-dependent effect”. Moreover, in data set [6], the CC50 at 48 h amounted to 28 µM. The values for the CC50 with HEK293 [7] and in the data set with HEK293 [10] were 17 µM and 16 µM, respectively. In addition, the “inhibition (INH)” value with Vero is “Dose-dependent effect”. Besides, the viability at 48 h, 100 µM in [11] was under 50%.

On to `Nc1c(-c2ccc(Cl)cc2)nc2ccccn12`, for which the inhibition entry in [1] and in data set [9] was “Active” throughout.

For the compound `CN(C)c1ccc(-c2nc3ccccn3c2NC(C)(C)C)cc1`, the inhibition entry in [1] is “Active”.

Turning to `CC(C)(C)Nc1c(-c2ccc(F)cc2)nc2ccc(Cl)cn12`, in data set [1], the inhibition result is “Active”.

Take `COc1ccc(-c2nc3cnccn3c2N)cc1`: the inhibition result in [1] and in [9] was “Active” in each case.

Regarding `CC(C)(C)Nc1c(-c2ccc(Cl)cc2)nc2ccc(Cl)cn12`, the inhibition result in [1] and in data set [9] was “Active” in each case.

For `CC(C)(C)Nc1c(-c2cccc3ccccc23)nc2ccccn12`, the inhibition entry in [1] is “Active”.

As for `CC(C)(C)Nc1c(-c2ccc(Cl)cc2)nc2ccccn12`, the inhibition result in data set [1] is “inactive”.

With `CCOC(=O)c1cnn2c(NC(C)(C)C)c(-c3ccc(Cl)cc3)[nH]c12`, the inhibition entry in data set [3], in [4] and in data set [8] was “inactive” each time. For the same compound, the inhibition result in data set [1] and in data set [9] was “Active” each time. Also, in the data set with HEK293 [5], the inhibition result is “Dose-dependent effect”. Further, in data set [6], the CC50 at 48 h amounted to 22 µM. Moreover, the CC50 in the data set on HEK293 [7] and in the data set on HEK293 [10] was 15 µM throughout. The “inhibition (INH)” value in the data set on Vero was “Dose-dependent effect”. The viability at 48 h, 100 µM in [11] is under 50%.

In the case of `N#Cc1ccc(-c2nc3ccc(Br)cn3c2N)cc1`, the inhibition result in [1] is “Active”.

As to `Clc1ccc(-c2nc3cnccn3c2NC2CCCCC2)cc1`, the inhibition entry in data set [1] is “inactive”.

As for `CC(C)(C)Nc1c(-c2ccccn2)nc2ccccn12`, the inhibition entry in [1] and in data set [9] was “Active” each time.

Consider `CC(C)(C)Nc1c(-c2ccc[nH]2)nc2ccccn12`, for which the inhibition result in data set [1] is “inactive”.

As to `COc1cc([C@@H]2c3cc4c(cc3[C@@H](O[C@@H]3O[C@@H]5CO[C@@H](C)O[C@H]5[C@H](O)[C@H]3O)[C@H]3COC(=O)[C@H]23)OCO4)cc(OC)c1O` [ETOPOSIDE], the inhibition entry in data set [3] and in data set [12] was “Active” each time. Besides, the inhibition result in data set [4], in data set [8] and in data set [13] was “inactive” in each case. Further, in the data set with HEK293 [7], the CC50 was determined as 90 µM.

On to `Cc1ccn2c(NC(C)(C)C)c(-c3ccc(Cl)cc3)nc2c1`, for which the inhibition entry in data set [1] is “inactive”.

In the case of `CC(C)(C)Nc1c(-c2ccc(C(=O)O)cc2)nc2cnccn12`, in [1], the inhibition result is “inactive”.

In the case of `CC(C)(C)Nc1c(-c2ccc(Cl)cc2)nc2[nH]c3ccccc3n12`, the inhibition entry in data set [1] is “Active”.

On to `CCOC(=O)c1cnn2c(N)c(-c3ccc(Cl)cc3)[nH]c12`, for which the inhibition entry in data set [3], in [4] and in [8] was “inactive” in each case. Further, the inhibition result in data set [1] and in data set [9] was “Active” throughout. Besides, the inhibition result in the data set with HEK293 [5] is “Dose-dependent effect”. In addition, the CC50 at 48 h in data set [6] is 62 µM. Also, the CC50 in the data set on HEK293 [7] and in the data set on HEK293 [10] was 25 µM in each case. Moreover, in the data set with Vero, the “inhibition (INH)” value is recorded as “Dose-dependent effect”. For the same compound, in data set [11], the viability at 48 h, 100 µM is under 50%.

In the case of `CC(C)(C)Nc1nc2ncccn2c1-c1ccc(C#N)cc1`, the inhibition entry in [1] was “inactive”.

(Values after ChEMBL document CHEMBL1914308, “N-fused imidazoles as novel anticancer agents that inhibit catalytic activity of topoisomerase IIα and induce apoptosis in G1/S phase” (J Med Chem, 2011).)
